The list is not random: actives were taken first. Their share in the collection is about 1.9%.
MT stabilizer: microtubule stabilization, imaging screen | HeLa tubulin immunostaining HCS, 24 h; share of cells brighter than vehicle mean+2SD | % tubulin-high responders, % at 10 µM | actives 0.83% (n = 200,000) | AID 2205;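 active = plate Z-score above 3 for both tubulin-high and condensed-nucleus cell shares, with cell loss under 80%, at 10 µM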;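 also: anti alpha tubulin signal scored within the nucleus-defined area of each cell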
Tb hexokinase: blocks Trypanosoma brucei hexokinase 1 activity; recombinant TbHK1, G6PDH-coupled NADH A340; inhibition, % at 10 µM; actives 0.11% (n = 220,000);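 active = inhibition of 50% or more in the single-dose primary screen; inactive = inhibition below 50%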
Insulin prom up: MIN6 insulin promoter up-regulation. MIN6 insulin promoter-GFP reporter, high-content imaging; active compounds read high. z-score at 5 µM. actives 0.3% (n = 190,000). AID 1625;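 active = z-score above 3 at 5 µM with at least 500 cells counted in the well; inconclusive = wells under 500 cells, flagged as cytotoxic or low count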
Autophagy HCS: modulators of autophagy | MEF GFP-LC3 puncta imaging; test concentration mostly 10 µM | calls only at 10 µM (by protocol) | actives 0.98% (n = 190,000);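 active = percentage of spot-positive cells more than 3 SD above its plate mean, without a fluorescence outlier flag or 80% toxicity; inconclusive = no clear call, values can overlap the other calls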
bCat nuc transl: beta-catenin nuclear translocation modulation; HeLa beta-catenin nuclear translocation, immunofluorescence imaging; nuclear translocation activity, % at 5 µM; actives 0.3% (n = 190,000);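 active = nuclear translocation activity above 50% at 5 µM, with a well cell count of 50 or more; inconclusive = wells under 50 cells across six images, flagged as toxic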;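 also: per-cell ratio of nuclear to cytoplasmic median beta-catenin stain intensity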
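Technique: fluorescence imaging of beta-catenin antibody stain plus DAPI / Material: human HeLa cell line / Incubation: compound treatment 24 h, 37°C, 5% CO2 / Read-out basis: % activation of per-cell nuclear versus cytoplasmic median beta-catenin signal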
Hits are given with their value; – = inactive; ? = inconclusive; · = no result given; + = active, no number.

SMILES	MT stabilizer	Tb hexokinase	Insulin prom up	Autophagy HCS	bCat nuc transl
CC(C)n1nnnc1-c1cccc(Cl)c1	–	–	–	–	–
COC(=O)c1ccccc1S(=O)c1snnc1C (configuration not stated)	–	–	·	–	–
Cc1ccc(N(CN2CCCC2=O)C(=O)c2ccccc2)cc1	–	–	–	–	–
N#Cc1nc(N2CCOCC2)nc(N2CCOCC2)n1	–	–	3.26	–	–
O=C(Nc1nccs1)c1cc2sccc2n1Cc1ccc(Cl)cc1	–	–	–	+	–
CCCn1c(=NC(=O)c2c(-c3c(F)cccc3Cl)noc2C)c(C(=O)OCC)cc2c(=O)n3ccccc3nc21	–	–	–	+	–
CCC(NC(=O)Nc1nnc(C(F)(F)F)s1)(C(F)(F)F)C(F)(F)F	–	–	–	+	–
O=C(O)CC(CCc1ccccc1)OC1OC(CO)C(O)C(O)C1O (configuration not stated)	·	72.8	–	·	–
COc1ccc(/C(C)=N\O)cc1OC	·	–	–	·	–
O=C(NC1CCCCC1)c1ccc(CNc2nc(=S)[nH]c3ccccc23)cc1	–	–	–	–	–
O=C1S/C(=C\c2ccc(N3CCOCC3)o2)C(=O)N1Cc1c(F)cccc1Cl	–	–	·	–	–
COc1c2c(nc3ccccc13)OC(C(C)(O)COC(C)=O)C2 (configuration not stated)	–	–	3.26	–	–
O=C(NNc1c(Cl)cncc1Cl)c1sccc1Cl	·	–	·	·	–
O=C(C1=NN(c2ccccc2)C2C(=O)N(c3ccc(Cl)cc3)C(=O)C12)c1ccccc1 (configuration not stated)	–	–	–	–	–
O=C(NC(=S)NCC1CCCO1)c1ccccc1[N+](=O)[O-] (configuration not stated)	–	–	–	–	–
COc1cc(C(=O)NCCOc2cccc3cccnc23)cc(OC)c1OC	39.6	–	·	–	–
COc1ccc(-c2csc(NC(=S)NC(=O)c3ccco3)n2)cc1	–	–	–	+	–
COc1ccccc1C(=O)NNC(=O)c1cccc(Cl)c1	–	–	–	+	–
C=CCn1c(C)cc(C(=O)CSc2nnc(NCc3ccccc3)s2)c1C	40.4	–	·	–	–
Cc1ccc2cc(CN(CCN3CCOCC3)Cc3nnnn3Cc3ccco3)c(=O)[nH]c2c1C	–	–	·	+	–
Cc1cccc(C)c1OCC(O)CN1CCC(CN2C(=O)c3cccc4cccc(c34)C2=O)CC1 (configuration not stated)	–	–	–	+	–
Cc1nc2c(sc3nc(N4CCOCC4)c4c(c32)CC(C)(C)OC4)c(-c2ccc(Cl)cc2)c1C(=O)O	·	–	–	·	–
CCOC(=O)Cc1csc(NC(=O)C(NC(=O)C2CCCCC2)C(C)C)n1 (configuration not stated)	–	–	–	–	·
CCOC(=O)N1CCN(C(=O)c2ccccc2CCc2ccccc2)CC1	–	–	·	–	·
CCOC(=O)c1ccc(NC(=O)Nc2ccc3c4c(cccc24)C(=O)N3CC)cc1	–	–	–	+	–
SMILES	MT stabilizer	Tb hexokinase	Insulin prom up	Autophagy HCS	bCat nuc transl
Cc1onc(NC(=O)CSCC(=O)O)c1Br	·	–	·	·	–
O=C(NNC(=S)NC(=O)c1ccccc1[N+](=O)[O-])c1ccccc1[N+](=O)[O-]	–	–	·	–	–
COc1ccc(-c2cc(-c3cccs3)nc(OC)c2C#N)cc1OC	9.6	–	–	–	50
COc1ccc(-n2nnnc2-c2ccccc2)cc1	36.3	–	–	+	·
COc1cc(OC)cc(C2=NCCN2)c1	–	–	–	–	–
CCOC(=O)Cn1nnnc1C(CC)N(Cc1cccs1)Cc1cc2cc(C)ccc2[nH]c1=O (configuration not stated)	–	–	–	–	–
CCOC(=O)Cc1csc(NC(=O)C(CC(C)C)NC(=O)C2CCCCC2)n1 (configuration not stated)	–	–	–	–	–
O=C(C1=NN(c2ccccc2)C2C(=O)N(c3cccc(Cl)c3)C(=O)C12)c1ccccc1 (configuration not stated)	–	–	3.17	–	–
COc1ccc(/C=C/CN2CCC(CO)(Cc3ccccc3Cl)CC2)cc1	–	–	·	–	–
CC(C)C1C(C#N)=C(N)Oc2n[nH]c(-c3ccc4ccccc4c3)c21 (configuration not stated)	32	–	·	+	–
COc1ccc(Cl)cc1C(=O)NNC(=O)c1cccc([N+](=O)[O-])c1	–	–	–	–	–
COc1ccccc1N1CCN(C(=O)c2oc3ccc(Br)cc3c2C)CC1	14.7	–	–	–	–
O=C(Nc1cccn(Cc2c(Cl)cccc2Cl)c1=O)C1CC1	–	–	–	–	–
C#CCOC(=O)Nc1cccn(Cc2c(Cl)cccc2Cl)c1=O	51.4	–	–	–	–
COc1ccc(C(=O)Nc2sc3c(c2C#N)CCN(C(C)=O)C3)cc1	14.3	–	–	–	60.0
C/C(=N/OC(=O)c1ccc(Cl)cc1Cl)c1oc(C)nc1C	·	–	–	·	–
COc1ccccc1N1CCN(C(=O)c2oc3ccc(F)cc3c2C)CC1	–	–	·	–	–
Cc1nc2ccccc2n1/N=C/c1ccc([N+](=O)[O-])s1	10.1	–	–	–	–
CCCn1c(SCC(=O)NCc2ccccc2Cl)n[nH]c1=O	–	–	–	–	–
S=C(Nc1ccccc1Cl)N(Cc1ccccc1)Cc1ccccn1	–	–	–	–	–
CCN1C(=O)c2cccc3c(NS(=O)(=O)c4ccc(NC(C)=O)cc4)ccc1c23	–	–	–	–	–
O=C(NC(=S)Nc1nc(-c2ccccc2)cs1)c1ccco1	–	–	–	–	–
Cc1nn2cc(-c3cccc(Cl)c3)cnc2c1Br	16.0	–	·	–	–
COc1ccc(N/C(N)=N/c2nc(CSc3ccc(Cl)cc3)cc(=O)[nH]2)cc1	–	–	·	–	–
COc1ccc(C(=O)Nc2cccc(OC)c2)cc1	–	–	–	–	–
SMILES	MT stabilizer	Tb hexokinase	Insulin prom up	Autophagy HCS	bCat nuc transl
Cc1nn2cc(-c3cccc(Cl)c3)cnc2c1Cl	19.5	–	–	–	69.5
CC(/C=N/Nc1ccc2nncn2n1)=C\c1ccccc1	·	–	–	·	–
CN(C)c1ccc(/C=C2\SC(=O)N(CC(O)Cn3c4ccccc4c4ccccc43)C2=O)cc1 (configuration not stated)	–	–	·	+	–
O=C(/C=C/c1ccc(S(=O)(=O)N2CCOCC2)cc1)OCC(=O)c1ccc([N+](=O)[O-])cc1	·	–	–	·	–
CCN1CNC(=S)N(C(C)c2ccccc2)C1 (configuration not stated)	–	–	–	–	–
COc1ccc(S(=O)(=O)Cc2ccc(C(=O)N3CCN(c4cccc(C)c4C)CC3)o2)cc1	22.3	–	·	–	–
Cc1noc(C)c1C(=O)N1CCN(S(=O)(=O)c2cccc(Cl)c2Cl)CC1	·	–	–	·	–
Cc1ccc(S(=O)(=O)Cc2ccc(C(=O)N3CCN(c4ccc(F)cc4)CC3)o2)cc1	23.6	–	–	–	·
COc1ccc(NC(=O)CSc2nc(N)c(C#N)cc2C#N)cc1	–	–	·	–	–
COc1cccc(OCc2nc3ccccc3[nH]2)c1	–	–	–	–	·
O=C(N/N=C/c1cccc2ccccc12)c1n[nH]c2c1CCCC2	30.6	–	–	–	–
N/C(=N\c1nc(CSc2ccc(Cl)cc2)cc(=O)[nH]1)Nc1cccc2ccccc12	–	–	·	+	·
